Laboratory results published in ChEMBL document CHEMBL4043283, “Discovery and Preclinical Development of IIIM-290, an Orally Active Potent Cyclin-Dependent Kinase Inhibitor” (J Med Chem, 2018).

Assays:
[1] = Protein binding in human plasma at 3 uM after 5 hrs by equilibrium dialysis method; type: ADME, cell-free; settings: read-out: PPB (converted)
[2] = AUC (0 to t) in BALB/c mouse at 1 mg/kg, iv by LC-MS/MS analysis; type: ADME, organism-based; settings: in vivo
Homo sapiens = species on record: Homo sapiens; assay: Selectivity ratio of IC50 for CDK2/cyclin A (unknown origin) to IC50 for CDK9/cyclin T1 (unknown origin)
MDA-MB-231 = assay: Growth inhibition of human MDA-MB-231 cells after 48 hrs by MTT assay; type: functional; settings: MDA-MB-231, 48 h
Outline: (§1)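 Cancer cell lines sourced from the National Cancer Institute (USA). Cells kept in appropriate growth medium at 37 °C, 95% humidity, 5% CO2. Antiproliferation read by tetrazolium (MTT) assay. GI50 values were determined only for compounds selected after an initial single-concentration screen.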

Salmonella typhimurium [3] = assay: Mutagenicity in Salmonella typhimurium TA98 at 50 ug/plate in presence of liver S9 fraction by Ames test; type: toxicity; settings: salmonella enterica subsp. enterica serovar typhimurium
[4] = AUC (0 to t) in BALB/c mouse at 10 mg/kg, po by LC-MS/MS analysis; type: ADME, organism-based; settings: in vivo
Cytochrome P450 2C9 = Cytochrome P450 2C9 (Homo sapiens, UniProt P11712); assay: Inhibition of human CYP2C9 using fluorogenic substrate preincubated with co-factor for 10 mins followed by enzyme-substrate addition by fluorometric method; type: ADME
Sequence of Cytochrome P450 2C9 (P11712 whole entry): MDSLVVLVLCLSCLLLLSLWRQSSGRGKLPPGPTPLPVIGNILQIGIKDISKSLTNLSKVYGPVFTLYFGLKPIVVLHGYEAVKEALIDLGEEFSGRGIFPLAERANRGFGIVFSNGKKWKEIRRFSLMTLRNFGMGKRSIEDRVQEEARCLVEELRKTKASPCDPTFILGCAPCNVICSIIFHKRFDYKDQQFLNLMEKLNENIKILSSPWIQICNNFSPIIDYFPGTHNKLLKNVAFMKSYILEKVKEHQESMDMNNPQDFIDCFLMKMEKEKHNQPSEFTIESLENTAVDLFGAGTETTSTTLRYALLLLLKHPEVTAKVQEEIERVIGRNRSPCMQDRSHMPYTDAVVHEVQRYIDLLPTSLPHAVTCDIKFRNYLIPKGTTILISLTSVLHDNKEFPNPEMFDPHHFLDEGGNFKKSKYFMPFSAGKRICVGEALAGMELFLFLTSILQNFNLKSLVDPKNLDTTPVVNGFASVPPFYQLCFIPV
Outline: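 Cofactor plus test item or vehicle, in triplicate, preincubated 10 min at 37 °C; prewarmed enzyme–substrate mix added and incubated at 37 °C with shaking. Quench: acetonitrile (CYP2C19, CYP3A4) or 0.25 M Tris in 60% methanol (CYP2C9, CYP2D6). Metabolite fluorescence read; % inhibition computed against enzyme controls and enzyme-free blanks.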

[5] = AUC in Sprague-Dawley rat at 3 mg/kg, po by LC-MS/MS analysis; type: ADME, organism-based; settings: in vivo
[6] = Cmax in Sprague-Dawley rat at 30 mg/kg, po by LC-MS/MS analysis; type: ADME, organism-based; set-up: dose 30 mg/kg, route oral; settings: in vivo
MIA PaCa-2 [7] = assay: Growth inhibition of human MIAPaCa2 cells at 10 uM after 48 hrs by MTT assay relative to control; type: functional; settings: MIA PaCa-2, 48 h, read-out: GI
Outline: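 Single-concentration primary screen at 10 μM by MTT assay. Cells were NCI-sourced cancer lines grown in appropriate medium at 37 °C, 95% humidity, 5% CO2. Growth inhibition is expressed relative to control.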

MIA PaCa-2 [8] = assay: Antitumor activity against human MIAPaCa2 cells xenografted in CD1 nude mouse assessed as tumor growth inhibition at 50 mg/kg, po qd administered on day 10 to 25 post tumor inoculation relative to control; type: functional; settings: MIA PaCa-2, po, 240 h, read-out: TGI
[9] = Pancreas to plasma partition coefficient, Kp of the compound in BALB/c mouse at 30 mg/kg, po measured at 8 hrs; type: ADME, organism-based; settings: pancreas and plasma
[10] = Efflux ratio of apparent permeability across basolateral to apical side over apical to basolateral side in human Caco2 cells after 90 mins by LC-MS/MS analysis; type: ADME, cell-based; settings: Caco-2
Outline: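 Caco-2 monolayers cultured for 21 days. Test compound applied in HBSS buffer with 10 mM HEPES. Samples drawn from both the apical and basolateral chambers.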

[11] = Ratio of Cmax in BALB/c mouse at 30 mg/kg, po to GI50 for human HL60 cells
[12] = Ratio of Cmax in Sprague-Dawley rat at 30 mg/kg, po to GI50 for human HL60 cells
[13] = Half life in dog hepatocytes at 3 uM after 180 mins by LC-MS/MS analysis; type: ADME, cell-based, Canis lupus familiaris, Hepatocyte
[14] = Half life in human hepatocytes at 3 uM after 180 mins by LC-MS/MS analysis; type: ADME, cell-based, Hepatocyte
HL-60 = assay: Growth inhibition of human HL60 cells after 48 hrs by MTT assay; type: functional; settings: HL-60, 48 h; outline: as §1
[15] = n-octanol-water partition co-efficient, log P of compound by shake flask method; type: physicochemical
[16] = tested on: Tyrosine-protein kinase ABL1 (Homo sapiens), P00519 [Q252H]; assay: Inhibition of partial length human ABL1 Q252H mutant expressed in mammalian expression system at 0.5 uM by KINOMEscan method relative to control
Outline: (§2)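 Competition binding screen (KINOMEscan) at 0.5 μM; primary binding read out as % of control, lower values indicating stronger interaction.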

CDK9/cyclin T1 = CDK9/cyclin T1 (Homo sapiens, UniProt P50750); assay: Inhibition of CDK9/cyclin T1 (unknown origin) using YSPTSPSYSPTSPSYSPTSPKKK as substrate after 30 mins in presence of [33P]-gamma-ATP by filter binding assay; type: protein-complex assay
Sequence of CDK9/cyclin T1 (O60563 whole entry): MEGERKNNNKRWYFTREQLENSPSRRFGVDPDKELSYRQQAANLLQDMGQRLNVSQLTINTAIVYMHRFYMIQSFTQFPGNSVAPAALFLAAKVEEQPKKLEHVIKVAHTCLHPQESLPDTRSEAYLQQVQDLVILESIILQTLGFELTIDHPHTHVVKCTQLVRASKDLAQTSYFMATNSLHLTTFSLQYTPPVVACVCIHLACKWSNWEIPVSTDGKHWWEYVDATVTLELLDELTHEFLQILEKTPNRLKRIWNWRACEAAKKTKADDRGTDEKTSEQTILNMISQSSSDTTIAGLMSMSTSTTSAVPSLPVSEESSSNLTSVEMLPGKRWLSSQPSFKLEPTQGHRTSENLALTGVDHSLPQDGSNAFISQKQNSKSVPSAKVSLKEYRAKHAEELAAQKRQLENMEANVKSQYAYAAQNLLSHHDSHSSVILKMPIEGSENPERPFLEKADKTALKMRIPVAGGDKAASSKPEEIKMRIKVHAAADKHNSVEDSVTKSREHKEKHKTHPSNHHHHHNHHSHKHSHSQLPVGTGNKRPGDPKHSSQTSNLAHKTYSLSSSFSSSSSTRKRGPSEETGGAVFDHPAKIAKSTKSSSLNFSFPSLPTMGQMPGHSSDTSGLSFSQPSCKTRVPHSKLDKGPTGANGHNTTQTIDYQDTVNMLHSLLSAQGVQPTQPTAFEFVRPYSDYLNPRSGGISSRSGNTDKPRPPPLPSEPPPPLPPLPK
Sequence of CDK9/cyclin T1 (P50750 whole entry): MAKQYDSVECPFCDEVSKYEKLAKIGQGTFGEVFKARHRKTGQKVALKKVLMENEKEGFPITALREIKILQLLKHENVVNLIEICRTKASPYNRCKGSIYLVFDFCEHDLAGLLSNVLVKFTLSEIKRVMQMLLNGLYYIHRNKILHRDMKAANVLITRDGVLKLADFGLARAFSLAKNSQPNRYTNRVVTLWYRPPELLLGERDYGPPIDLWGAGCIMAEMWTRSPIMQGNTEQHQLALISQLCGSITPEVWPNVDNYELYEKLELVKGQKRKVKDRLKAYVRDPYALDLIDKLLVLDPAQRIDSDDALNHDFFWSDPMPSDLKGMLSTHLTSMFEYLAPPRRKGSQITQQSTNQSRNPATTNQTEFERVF

[17] = AUC in Sprague-Dawley rat at 10 mg/kg, po by LC-MS/MS analysis; type: ADME, organism-based; settings: in vivo
NCI-H226 = assay: Growth inhibition of human NCI-H226 cells after 48 hrs by MTT assay; type: functional; settings: NCI-H226, 48 h; outline: as §1
[18] = Pancreas to plasma partition coefficient, Kp of the compound in Sprague-Dawley rat at 30 mg/kg, po measured at 1 hr; type: ADME, organism-based; settings: pancreas and plasma
MIA PaCa-2 [19] = assay: Growth inhibition of human MIAPaCa2 cells after 48 hrs by MTT assay; type: functional; settings: MIA PaCa-2, 48 h; outline: as §1
PC-3 = assay: Growth inhibition of human PC3 cells after 48 hrs by MTT assay; type: functional; settings: PC-3, 48 h; outline: as §1
MIA PaCa-2 [20] = assay: Cell cycle arrest in human MIAPaCa2 cells assessed as accumulation at G1 phase at 1.5 uM after 24 hrs by propidium iodide staining-based flow cytometric method (reference value: 36%); type: functional
OVCAR-3 = assay: Growth inhibition of human OVCAR3 cells after 48 hrs by MTT assay; type: functional; settings: OVCAR-3, 48 h; outline: as §1
Cytochrome P450 2D6 = Cytochrome P450 2D6 (Homo sapiens, UniProt P10635); assay: Time-dependent inhibition of human CYP2D6 at 2 uM using fluorogenic substrate by fluorometric method; type: ADME
Sequence of Cytochrome P450 2D6 (P10635 whole entry): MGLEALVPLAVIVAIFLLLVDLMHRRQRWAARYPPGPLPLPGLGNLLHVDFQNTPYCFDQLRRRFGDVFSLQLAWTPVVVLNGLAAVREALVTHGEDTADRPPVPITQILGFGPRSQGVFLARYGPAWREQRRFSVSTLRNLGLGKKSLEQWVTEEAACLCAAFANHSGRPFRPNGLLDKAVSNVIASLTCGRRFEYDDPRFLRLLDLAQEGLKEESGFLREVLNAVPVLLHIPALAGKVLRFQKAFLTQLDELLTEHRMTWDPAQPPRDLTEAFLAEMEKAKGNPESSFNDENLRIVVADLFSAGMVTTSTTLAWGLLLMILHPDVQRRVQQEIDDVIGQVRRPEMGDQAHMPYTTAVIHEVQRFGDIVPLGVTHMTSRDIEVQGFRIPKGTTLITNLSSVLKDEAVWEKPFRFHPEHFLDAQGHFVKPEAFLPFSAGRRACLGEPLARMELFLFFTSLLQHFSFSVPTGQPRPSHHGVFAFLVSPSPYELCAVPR

Salmonella typhimurium [21] = assay: Mutagenicity in Salmonella typhimurium TA98 at 50 ug/plate in absence of liver S9 fraction by Ames test; type: toxicity; settings: salmonella enterica subsp. enterica serovar typhimurium
Salmonella typhimurium [22] = assay: Mutagenicity in Salmonella typhimurium TA100 at 50 ug/plate in presence of liver S9 fraction by Ames test; type: toxicity; settings: salmonella enterica subsp. enterica serovar typhimurium
[23] = Tmax in BALB/c mouse at 30 mg/kg, po by LC-MS/MS analysis; type: ADME, organism-based; settings: in vivo
[24] = target: Receptor tyrosine-protein kinase erbB-3 (Homo sapiens) (UniProt P21860); assay: Inhibition of partial length wild type human ERBB3 expressed in mammalian expression system at 0.5 uM by KINOMEscan method relative to control; outline: as §2
Sequence of Receptor tyrosine-protein kinase erbB-3 (Homo sapiens) (P21860 whole entry): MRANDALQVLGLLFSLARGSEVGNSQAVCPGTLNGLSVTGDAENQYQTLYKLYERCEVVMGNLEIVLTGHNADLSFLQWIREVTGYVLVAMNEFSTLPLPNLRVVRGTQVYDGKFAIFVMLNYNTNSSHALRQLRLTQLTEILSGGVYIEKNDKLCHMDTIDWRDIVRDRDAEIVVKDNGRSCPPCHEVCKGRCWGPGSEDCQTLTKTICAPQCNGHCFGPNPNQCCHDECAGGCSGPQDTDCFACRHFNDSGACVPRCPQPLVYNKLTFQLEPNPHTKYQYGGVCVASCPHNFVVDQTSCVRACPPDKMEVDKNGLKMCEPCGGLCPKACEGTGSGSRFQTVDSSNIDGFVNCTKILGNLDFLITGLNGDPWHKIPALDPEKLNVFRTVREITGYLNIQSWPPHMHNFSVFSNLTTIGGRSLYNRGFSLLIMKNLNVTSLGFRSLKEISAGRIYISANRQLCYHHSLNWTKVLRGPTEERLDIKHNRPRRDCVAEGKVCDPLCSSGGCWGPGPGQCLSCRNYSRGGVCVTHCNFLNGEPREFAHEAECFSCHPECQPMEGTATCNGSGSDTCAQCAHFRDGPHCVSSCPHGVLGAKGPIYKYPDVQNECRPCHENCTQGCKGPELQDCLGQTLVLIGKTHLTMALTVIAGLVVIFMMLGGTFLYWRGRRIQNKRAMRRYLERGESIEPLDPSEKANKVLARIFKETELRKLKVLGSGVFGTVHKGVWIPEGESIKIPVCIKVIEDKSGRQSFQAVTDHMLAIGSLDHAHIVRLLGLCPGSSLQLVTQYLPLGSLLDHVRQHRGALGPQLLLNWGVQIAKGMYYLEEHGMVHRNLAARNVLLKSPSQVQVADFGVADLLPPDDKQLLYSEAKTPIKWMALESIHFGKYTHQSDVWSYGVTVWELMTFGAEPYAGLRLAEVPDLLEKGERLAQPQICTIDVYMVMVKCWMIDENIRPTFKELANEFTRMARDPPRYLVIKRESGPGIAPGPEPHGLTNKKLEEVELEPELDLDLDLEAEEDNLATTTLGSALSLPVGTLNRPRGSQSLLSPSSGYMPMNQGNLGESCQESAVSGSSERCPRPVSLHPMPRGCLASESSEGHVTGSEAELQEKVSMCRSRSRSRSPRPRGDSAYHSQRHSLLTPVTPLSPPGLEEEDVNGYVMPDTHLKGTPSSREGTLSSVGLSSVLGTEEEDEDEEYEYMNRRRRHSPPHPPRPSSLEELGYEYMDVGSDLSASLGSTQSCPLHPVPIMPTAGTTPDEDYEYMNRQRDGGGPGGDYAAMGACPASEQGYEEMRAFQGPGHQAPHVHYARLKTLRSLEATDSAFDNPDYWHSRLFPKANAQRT

[25] = Tmax in BALB/c mouse at 10 mg/kg, po by LC-MS/MS analysis; type: ADME, organism-based; settings: in vivo
[26] = Oral bioavailability in BALB/c mouse at 10 mg/kg by LC-MS/MS analysis; type: ADME, organism-based; settings: in vivo
[27] = tested on: alpha-1 acid glycoprotein; assay: Binding affinity to alpha-1 acid glycoprotein (unknown origin); type: ADME; settings: human, read-out: PB (converted)
MIA PaCa-2 [28] = assay: Cell cycle arrest in human MIAPaCa2 cells assessed as accumulation at S phase at 1.5 uM after 24 hrs by propidium iodide staining-based flow cytometric method (reference value: 33%); type: functional

Compound `CN1CC[C@H](c2c(O)cc(O)c3c(=O)cc(/C=C/c4c(Cl)cccc4Cl)oc23)[C@H](O)C1` has a fraction unbound at 5 h, 3 µM [1] of 0.033, an AUC(0-t) [2] of 0.525 µM·h and a Ratio IC50 (Homo sapiens) of 7. The GI50 (MDA-MB-231) was 4 µM, the Activity (Salmonella typhimurium [3]) was “Non-Toxic” and the AUC(0-t) [4] was 4.5 µM·h. The IC50 (Cytochrome P450 2C9) was over 20 µM, the AUC [5] was 1.44 µM·h and the Cmax [6] was 3.62 µM. The inhibition of growth at 10 µM (MIA PaCa-2 [7]) was 88%, the inhibition in vivo at 50 mg/kg (MIA PaCa-2 [8]) was 40 to 52% and the Kp at 8 h [9] was 6.79. For the same compound, the efflux ratio at 1.5 h [10] was 1.8, the Ratio [11] was 4 and the Ratio [12] was 4. The half-life at 3 µM [13] was 4.68 h, the half-life at 3 µM [14] was 12.1 h and the GI50 (HL-60) was 0.9 µM. For the same compound, the logP [15] was 3.09, the inhibition [16] was over 98% and the IC50 (CDK9/cyclin T1) was 0.0019 µM. It also gave an AUC [17] of 5.68 µM·h, a GI50 (NCI-H226) of 4 µM and a Kp at 1 h [18] of 4.1. For the same compound, the GI50 (MIA PaCa-2 [19]) was 1 µM, the GI50 (PC-3) was 3 to 6 µM and the Activity (MIA PaCa-2 [20]) was 48%. For the same compound, the GI50 (OVCAR-3) was 8 µM, the TDI (Cytochrome P450 2D6) was “Not Active” and the Activity (Salmonella typhimurium [21]) was “Non-Toxic”. The Activity (Salmonella typhimurium [22]) was “Non-Toxic”, the Tmax [23] was 0.54 h and the inhibition [24] was over 98%. It also gave a Tmax [25] of 0.25 to 1.71 h, a bioavailability [26] of 70.7% and a fraction unbound [27] of 0.017. It also gave an Activity (MIA PaCa-2 [28]) of 33%.
